# Experimental data reported in ChEMBL document CHEMBL4513216, “Probing the Open Global Health Chemical Diversity Library for Multistage-Active Starting Points for Next-Generation Antimalarials” (ACS Infect Dis, 2020).
# Experiment: Toxicity liver stage against HepG2, at 10uM
# Format: cell-based
# Design: test concentration 10 uM, cell line HepG2-A16-CD81EGFP
# Conditions: human, HepG2-A16-CD81EGFP cells; read-out: INHIBITION
# Summary of the method: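 Uninfected HepG2-A16-CD81EGFP cells, 3 × 10^3 per well, 1536-well, plated on prespotted compound at 10 μM final, parasite-free screening media added to match infected plates; puromycin 10 μM positive, DMSO 0.5% negative; run in parallel with 48 h PbLuc assay at 37 °C, 5% CO2; viability by CellTiter-Glo luminescence, normalized to controls.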
row,Compound,cytotoxicity at 10 µM [%]
1,Cc1ccc2c(c1)c(Sc1ccccc1)c(CC(=O)O)n2C,3.56
2,COc1ccc2[nH]cc(C(=O)CNc3nccs3)c2c1,4.32
3,O=C(Nc1nc2c(s1)CN(S(=O)(=O)C1CC1)CC2)c1ccsc1,24.9
4,CCN(CC)C(=O)c1nc2c(s1)CCN(C(=O)CCC(=O)OC)CC2,12.9
5,O=C(c1ncn2c(C3CCN(CC4CC4)CC3)ccnc12)N1CCCC1,-3
6,Cc1ccc(C(=O)N2CCc3ncnc(C)c3CC2)cn1,9.75
7,CCc1c(C)nc2n(c1=O)CC(C(=O)Nc1nccs1)CS2 (stereo not drawn),1.83
8,O=C(Cn1cc(C(=O)O)ccc1=O)Nc1ccc(F)cc1Cl,0.381
9,CCc1oc2ccc(NS(C)(=O)=O)cc2c1C(=O)OC,6.8
10,Cc1cc2nc(SCC(=O)NC(C)C)n(Cc3ccco3)c(O)c-2n1,10.5
11,COCCCNC(=O)CCn1nc(C)c2ccccc21,9.87
12,COc1ccc(-c2cc(C3CCCCCN3S(C)(=O)=O)on2)cc1 (stereo not drawn),0.46
13,CS(=O)(=O)c1cc(Cl)cnc1C1CCN(C(=O)C2CCCO2)CC1 (stereo not drawn),4.38
14,Cc1cc(C(=O)N2CCC(O)(Cn3ccc4ccncc43)CC2)on1,7.55
15,O=C(Cn1cnc2cc3c(cc21)OCCCO3)NCCc1ccccc1,7.57
16,CNc1cncc(C2CCN(S(C)(=O)=O)CC2)n1,3.54
17,Cc1ccc(S(=O)(=O)N2CCC(c3n[nH]cc3C(=O)N(C)C)CC2)cc1,-1.73
18,Cc1cnc(N2CCOC(C(=O)NCc3ccccc3)C2)s1 (stereo not drawn),-2.84
19,COc1ccc(Br)cc1SCCCS(C)(=O)=O,3.85
20,N#Cc1ccc(S(=O)(=O)Nc2ccc(N3CCOCC3)cn2)cc1,0.966
21,CC(C)Cc1nc(CS(=O)(=O)C(C)C(=O)N2CCOCC2)no1 (stereo not drawn),3.13

row,Compound,cytotoxicity at 10 µM [%]
1,CN(CCc1nc(-c2cccc(Cl)c2)no1)CCn1cccn1,8.86
2,O=C(NC(C1CC1)C1CC1)c1cccc[n+]1[O-],10.8
3,CCN(C)c1ccc(CNC(=O)CCn2cc(C)cn2)cc1F,-9.51
4,NC(=O)Nc1cccc(CNC(=O)CCCOCc2ccccc2)c1,-8.06
5,Cc1cc(C2CCCN(C(=O)COc3ccc(F)cc3F)C2)n[nH]1 (stereo not drawn),5.93
6,O=C1CN(C(=O)CSC2CCCc3ccccc32)CCN1 (stereo not drawn),-9.45
7,Cn1cc(C(=O)CC2CCCN2C(=O)c2ccc(Cl)o2)cn1 (stereo not drawn),-4.57
8,CC(C)C1CCCN1CC(=O)NCc1ccc(OCC(N)=O)cc1 (stereo not drawn),7.01
9,CC1CCC(NC(=O)CNC2(c3ccc(F)cc3)CCOCC2)CC1 (stereo not drawn),7.79
10,Cc1cccc2nc(CNC(=O)N3CCC(N4CC=CC4)C3)cn12 (stereo not drawn),5.88
11,CC(=O)N(Cc1ncc(C)o1)C1CCN(CCc2ccncc2)C1 (stereo not drawn),1.3
12,CCOC(=O)NC(=O)CSC(C)c1ccccc1F (stereo not drawn),-15.1
13,Cc1ccc(C(=O)NCc2ccc(N3CCNC(=O)C3)c(F)c2)cc1,-3.31
14,CCC(CC)c1cc(CNC(=O)N2CCCN(C(C)=O)CC2)on1,-7.55
15,Cc1noc(CCCC(=O)NC(C)c2nnc3n2CCC3)n1 (stereo not drawn),0.259
16,CCOCCN1CCN(Cc2nnc(C3CC3)o2)CC1,1.95
17,O=C1CCC(=O)N1CCN1CCOC(c2ccsc2)C1 (stereo not drawn),7.55
18,COCCOCCNS(=O)(=O)C1CS(=O)(=O)c2ccccc21 (stereo not drawn),-15.3
19,CNS(=O)(=O)c1ccc(CNC(=O)c2cc(C)no2)cc1,5.12
20,OCCOc1cc(F)ccc1NCc1nc(-c2cccs2)no1,-46.1
21,Cc1noc(CCCC(=O)Nc2cc(C(F)(F)F)c[nH]c2=O)n1,-10.8

row,Compound,cytotoxicity at 10 µM [%]
1,COc1ccc(NC2CCN(C3CC3)C2=O)cn1 (stereo not drawn),-10
2,O=C(NCCC1Cc2ccccc2C1)N1CCCC(O)C1 (stereo not drawn),22.2
3,CN(Cc1nnc(C2CCC2)o1)C(C(N)=O)c1cccc(F)c1 (stereo not drawn),16.7
4,O=C(NCC1CCCCO1)c1ccc(-c2cccs2)[nH]c1=O (stereo not drawn),-7.03
5,O=C(O)c1ccc(S(=O)(=O)Nc2cccc(CC(F)(F)F)c2)c(F)c1,-6.19
6,COc1ccc(CCC(=O)Nc2ccncc2C)cc1,16.1
7,Cc1ncc(-c2ccnc(N3CCCCCC3)n2)c(-c2cccnc2)n1,6.21
8,CC(C)[C@H]1CN(Cc2nccn2C)C[C@@H]1NC(=O)CCS(C)(=O)=O,-8.85
9,CCN(CCO)C[C@@H]1CN(c2cc(C(F)(F)F)cc(C)n2)C[C@@H]1CO,-1.7
10,Cc1c(C(=O)N2CCC3(CCCNC3=O)C2)sc2nc[nH]c(=O)c12 (stereo not drawn),-10.7
11,COc1ccc2c(c1)OCC(CNC(=O)c1cnc(O)cn1)C2 (stereo not drawn),-1.09
12,COC[C@]1(O)CCN(c2cc(C3CC3)ncn2)CC1(C)C,-1.53
13,Cc1nn(C)c2nc(N3CCC(C(O)c4nccn4C)CC3)sc12 (stereo not drawn),0.79
14,CC(C)n1cnnc1Cn1ccc2ncccc2c1=O,0.86
15,CC(C)CCN1CCNC(=O)C1CC(=O)NCCc1cc(O)ncn1 (stereo not drawn),-0.806
16,Cc1noc(C)c1C1CCCN1C(=O)c1cn2ccsc2n1 (stereo not drawn),12.3
17,CC[C@@]1(O)CCN(C(=O)c2ccoc2)C[C@H]1O,4.63
18,CCC1CN(C(=O)c2cncc(C)c2)CCC(=O)N1Cc1ccccc1 (stereo not drawn),9.33
19,COC(=O)N1CCCCC1C(=O)N1CCN(c2ncccc2C)CC1 (stereo not drawn),3.37
20,Cc1ccc(C)c(OCc2cc(C(=O)N(C)Cc3cnn(C)c3)no2)c1,-6.12
21,Cc1nc(CN2CCC(Oc3ccc(F)cc3C)(C(=O)O)CC2)co1,2.28

row,Compound,cytotoxicity at 10 µM [%]
1,Cc1nn(CCO)cc1CN1CCCN(C2CCCC2)CC1,0.292
2,O=C(N[C@@H]1CCN(Cc2cccc3nonc23)C[C@H]1O)c1cccnc1,-2.3
3,COc1ccc(-n2cccn2)cc1S(=O)(=O)N1C[C@H](C2CC2)[C@@H](N)C1,4.69
4,Cc1ccc(-c2nc(CNC3CCc4ncnn4C3)co2)cc1 (stereo not drawn),-3.75
5,COc1ccccc1C(=O)Nc1cc(CC(C)C)nn1C,-12.5
6,Cc1cccc(OCCNC(=O)CN2CCCC2Cn2cncn2)c1 (stereo not drawn),-4.03
7,Cc1nc(CN2CCCN(C(=O)CCc3ccco3)CC2)cs1,0.386
8,CCNC(c1ccc(C)cc1)c1cccnc1 (stereo not drawn),0.533
9,COc1ccc(CCNC(=O)NCC(O)c2cccc(F)c2)cc1 (stereo not drawn),-6.33
10,CSc1nccn1-c1cccc(C(=O)NCc2nnc(C)n2C)c1,-9.46
11,O=C(CCn1cccn1)N1CCN(CC(F)F)CC1,-5.11
12,CN(Cc1ncc[nH]1)CC(c1cccs1)N1CCOCC1 (stereo not drawn),-4.22
13,CC(NC(=O)NCCCOC1CCCCC1)c1nncn1C (stereo not drawn),-7.47
14,CC(CC#N)NC(=O)c1cc(Br)c2c(c1)OCCO2 (stereo not drawn),5.56
15,O=C(COc1cccc(Br)c1)N1CCOCC1c1ncon1 (stereo not drawn),-9.36
16,CC(Cn1cccn1)NC(=O)NCc1ccc(S(N)(=O)=O)cc1 (stereo not drawn),3.63
17,CN(C)C(=O)c1sc2ncccc2c1C1CNCCO1 (stereo not drawn),2.35
18,CCc1ccc(CN2CCc3ncnc(N4CCOCC4)c3CC2)o1,-2.05
19,CCCn1nccc1NC(=O)CN1CCc2c(nc(C(C)C)n2C)C1,4.02
20,CCc1noc(CN2C[C@@H]3CC[C@H]2CN(C2Cc4ccccc4C2)C3)n1,-0.268
